Data reported in ChEMBL document CHEMBL5107974, “Design, synthesis, and biological evaluation of new thalidomide-donepezil hybrids as neuroprotective agents targeting cholinesterases and neuroinflammation” (RSC Med Chem, 2022).
pIC50: −log10 of the molar value. Activity calls are given as the source filed them. No cut-off for these calls is given here.

Columns and labels:
[1] = target: Acetylcholinesterase (Electrophorus electricus) (UniProt O42275); assay: Inhibition of electric eel AChE using […] as a substrate at 30 uM incubated for 10 mins by DTNB reagent based Ellman's method
Procedure, shortened: (§1)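 Ellman method in Tris-HCl 0.02 M pH 7.5 with BSA, inhibitor at 30 uM final, DMSO 0.2% vehicle as negative control. Enzyme (eeAChE or equine serum BuChE) with DTNB preincubated 10 min at room temperature; acetylthiocholine or butyrylthiocholine iodide added, absorbance at 415 nm after 10 min. Activity as % of DMSO control, blank-corrected; triplicate.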

[2] = target: Cholinesterase (Equus caballus) (UniProt P81908); assay: Inhibition of equine serum BuChE using S-butyrylthiocholine iodide as a substrate at 30 uM incubated for 10 mins by DTNB reagent based Ellman's method; format: cell-free; procedure, shortened: as §1
[3] = system: SH-SY5Y; assay: Cytotoxicity against human SH-SY5Y cells assessed as reduction in cell viability at 80 uM incubated for 24 hrs by MTT assay; format: functional
Procedure, shortened: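 SH-SY5Y cells seeded at 2×10^4 per well, grown 24 h, then treated 24 h at 37 °C (range 2.5–80 uM). MTT 0.5 mg mL-1 in HBSS for 2 h; formazan dissolved in isopropanol, read at 570 nm (reference 690 nm). Viability relative to untreated cells; mean ± SEM of three independent experiments.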

[4] = system: THP-1; assay: Anti-inflammatory activity in human THP-1 cells assessed as inhibition of LPS-induced IL-1beta expression at 10 uM incubated for 24 hrs by RT-PCR analysis; format: functional
Procedure, shortened: (§2)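 THP-1 monocytes differentiated to microglia-like cells with PMA 5 ng mL-1 for 24 h, then exposed 24 h to LPS 1 ug mL-1 together with compound (10 uM). RNA extracted; expression by quantitative RT-PCR, relative quantification by 2^-ΔΔCt with untreated cells as control. Mean ± SEM of three independent experiments.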

[5] = system: Rattus norvegicus; assay: Anti-inflammatory activity in LPS-induced Wistar rat assessed as increase in traveled distance at po dosed measured upto 24 hrs by open field test; format: functional, organism-based
Procedure, shortened: (§3)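 Adult male Wistar rats (n = 7–8 per group), overnight 8 h fast; vehicle or compound by gavage, then LPS or saline intraperitoneally. 2 h after LPS, each rat was placed in the centre of a circular open-field arena and filmed for 5 min. Distance travelled and immobility time were scored by video tracking. Results given as mean ± SEM.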

[6] = system: THP-1; assay: Anti-inflammatory activity in human THP-1 cells assessed as inhibition of LPS-induced iNOS expression at 10 uM incubated for 24 hrs by RT-PCR analysis; format: functional; procedure, shortened: as §2
[7] = Permeability of compound in PBS buffer at pH 6.6 by PAMPA-GIT assay; format: ADME
Procedure, shortened: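 PAMPA-GIT: 10 μM compound in PBS pH 6.6 as donor, filter coated with soy L-α-phosphatidylcholine (20 mg/mL in dodecane). Acceptor was PBS pH 7.4:DMSO (95:5). Plates shaken at 50 rpm for 8 h at room temperature. Run in triplicate; absorbed fraction (Fa%) classed high, medium or low.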

[8] = target: Acetylcholinesterase (Electrophorus electricus, UniProt O42275); assay: Inhibition of electric eel AChE using […] as a substrate incubated for 10 mins by DTNB reagent based Ellman's method
[9] = system: Rattus norvegicus; assay: Anti-inflammatory activity in LPS-induced Wistar rat assessed as decrease in immobility time at po dosed measured upto 24 hrs by open field test; format: functional, organism-based; procedure, shortened: as §3
[10] = system: Rattus norvegicus; assay: Anti-inflammatory activity in LPS-induced Wistar rat assessed as increase in food intake at po dosed measured upto 24 hrs; format: functional, organism-based
Procedure, shortened: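 Adult male Wistar rats (n = 7 per group), housed individually; overnight 8 h fast, then food removed 2 h on the test day. Vehicle or compound was given by gavage, then LPS or saline intraperitoneally. Pre-weighed pelleted feed was reintroduced and weighed at 2, 4, 6 and 24 h. Results given as mean ± SEM.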

[11] = Permeability of compound in PBS buffer at pH 7.4 by PAMPA-BBB assay; format: ADME; details: read-out: permeability
Procedure, shortened: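 PAMPA-BBB: compound dissolved in ethanol, diluted with PBS pH 7.4 and filtered, then added in triplicate to a donor filter coated with porcine brain polar lipid (20 mg/mL in dodecane). Acceptor was PBS pH 7.4:ethanol (70:30). Incubated 2 h 45 min at about 25 °C, humidified. Donor and acceptor concentrations read by UV; compounds classed BBB+ or BBB−.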

[12] = system: SH-SY5Y; assay: Neuronal plasticity in human SH-SY5Y cells assessed as increase in SYP gene expression at 10 uM incubated for 24 hrs by RT-PCR analysis; format: functional, cell-based
Procedure, shortened: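 SH-SY5Y cells grown in DMEM with 10% FBS and differentiated with retinoic acid (10 μM) for 6 days. Compound 10 μM for 24 h. RNA extracted, SYP mRNA measured by quantitative RT-PCR, relative quantity by 2^-ΔΔCt against untreated cells. Three independent experiments, mean ± SEM, Student's t-test.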

Sequence of Cholinesterase (Equus caballus) (P81908 whole entry): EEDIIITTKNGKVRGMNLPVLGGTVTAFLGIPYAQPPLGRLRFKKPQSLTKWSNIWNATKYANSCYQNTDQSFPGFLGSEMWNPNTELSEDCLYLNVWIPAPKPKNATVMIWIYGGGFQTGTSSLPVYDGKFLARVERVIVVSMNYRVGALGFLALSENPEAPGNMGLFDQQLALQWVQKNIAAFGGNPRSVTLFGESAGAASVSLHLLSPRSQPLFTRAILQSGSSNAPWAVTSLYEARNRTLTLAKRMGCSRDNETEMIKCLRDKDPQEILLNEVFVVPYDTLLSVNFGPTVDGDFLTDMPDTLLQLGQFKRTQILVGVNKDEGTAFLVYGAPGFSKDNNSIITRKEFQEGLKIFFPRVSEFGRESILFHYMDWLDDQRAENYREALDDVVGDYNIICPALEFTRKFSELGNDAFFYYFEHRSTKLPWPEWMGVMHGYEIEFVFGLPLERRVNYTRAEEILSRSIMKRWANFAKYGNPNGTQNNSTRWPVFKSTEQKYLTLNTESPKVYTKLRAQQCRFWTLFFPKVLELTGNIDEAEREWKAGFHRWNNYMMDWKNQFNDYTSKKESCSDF
Sequence of Acetylcholinesterase (Electrophorus electricus) (O42275 24-633 limits assumed): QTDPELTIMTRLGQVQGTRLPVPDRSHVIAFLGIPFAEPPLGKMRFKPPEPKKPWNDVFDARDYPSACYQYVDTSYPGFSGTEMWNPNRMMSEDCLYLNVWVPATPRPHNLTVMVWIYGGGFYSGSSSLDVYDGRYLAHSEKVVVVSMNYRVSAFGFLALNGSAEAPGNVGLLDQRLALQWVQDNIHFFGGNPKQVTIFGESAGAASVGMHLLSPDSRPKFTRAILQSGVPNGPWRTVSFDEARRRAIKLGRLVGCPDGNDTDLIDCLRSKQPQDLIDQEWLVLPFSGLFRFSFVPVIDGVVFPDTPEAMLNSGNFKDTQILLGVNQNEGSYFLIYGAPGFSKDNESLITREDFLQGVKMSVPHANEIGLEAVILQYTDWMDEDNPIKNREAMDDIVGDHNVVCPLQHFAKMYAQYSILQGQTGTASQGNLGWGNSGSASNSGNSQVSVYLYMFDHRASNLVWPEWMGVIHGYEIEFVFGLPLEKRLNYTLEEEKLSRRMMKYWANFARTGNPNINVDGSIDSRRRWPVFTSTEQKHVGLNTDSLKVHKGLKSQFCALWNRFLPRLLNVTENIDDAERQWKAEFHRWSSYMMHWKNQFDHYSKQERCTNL
Sequence of Acetylcholinesterase (O42275 whole entry): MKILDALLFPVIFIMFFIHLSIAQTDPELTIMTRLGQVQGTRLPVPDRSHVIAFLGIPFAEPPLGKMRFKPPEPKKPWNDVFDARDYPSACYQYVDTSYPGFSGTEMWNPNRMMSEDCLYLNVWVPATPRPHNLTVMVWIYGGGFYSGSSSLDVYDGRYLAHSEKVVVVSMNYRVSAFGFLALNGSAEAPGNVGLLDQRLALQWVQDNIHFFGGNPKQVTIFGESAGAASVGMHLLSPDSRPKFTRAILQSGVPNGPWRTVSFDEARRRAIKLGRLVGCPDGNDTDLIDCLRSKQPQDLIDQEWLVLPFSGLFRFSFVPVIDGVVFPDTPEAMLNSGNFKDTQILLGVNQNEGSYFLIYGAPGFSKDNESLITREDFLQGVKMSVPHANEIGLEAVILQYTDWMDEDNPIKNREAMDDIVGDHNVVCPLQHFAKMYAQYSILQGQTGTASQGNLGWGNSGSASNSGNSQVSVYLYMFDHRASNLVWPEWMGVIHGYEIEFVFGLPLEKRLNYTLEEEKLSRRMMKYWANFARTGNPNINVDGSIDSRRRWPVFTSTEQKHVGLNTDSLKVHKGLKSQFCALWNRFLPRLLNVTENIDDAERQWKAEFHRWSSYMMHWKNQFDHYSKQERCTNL

| SMILES | inhibition [1] [%] | inhibition [2] [%] | further results |
| --- | --- | --- | --- |
| O=C(CN1C(=O)c2ccccc2C1=O)N1CCN(c2ccc(Cl)cc2)CC1 | 8.11 | -2.09 | Activity [3]: 50% |
| O=C(CN1C(=O)c2ccccc2C1=O)N1CCN(c2ncccn2)CC1 | 39.6 | -5.36 | Activity [3]: 50% |
| Cc1ccc(N2CCN(C(=O)CN3C(=O)c4ccccc4C3=O)CC2)cc1 | 11.6 | 0.3 | – |
| O=C(CN1C(=O)c2ccccc2C1=O)N1CCN(Cc2ccc(Cl)cc2)CC1 | 7.82 | 1.26 | – |
| O=C(CN1C(=O)c2ccccc2C1=O)N1CCN(c2ccncc2)CC1 | 85 | -4.47 | inhibition at 10 µM [4]: 39%; Activity [5]: Active; inhibition at 10 µM [6]: 43%; Fa [7]: 69.8%; Papp ([7]; read-out: permeability): 31.5 nm/s; pIC50 [8]: 5.50; Activity [9]: Active; Activity [10]: Active; Papp [11]: 139 nm/s; Activity [12]: Active |
| COc1ccc(CN2CCN(C(=O)CN3C(=O)c4ccccc4C3=O)CC2)cc1 | 17.1 | 25.4 | – |
| O=C(CN1C(=O)c2ccccc2C1=O)N1CCN(c2ccc([N+](=O)[O-])cc2)CC1 | 16.9 | -4.97 | – |
| O=C(CN1C(=O)c2ccccc2C1=O)N1CCN(Cc2ccc(Br)cc2)CC1 | 8.38 | -1.37 | – |
